From ChEMBL document CHEMBL1146986, “Synthesis and SAR studies of very potent imidazopyridine antiprotozoal agents” (Bioorg Med Chem Lett, 2006) come the findings set out here.

SMILES strings stand for the structures. Calls of active or inactive are those of the source. The rule behind the calls is not given here.

The test system of test [1] is Eimeria acervulina. Briefly: Antiparasitic activity against Eimeria acervulina in chicken at 25 ppm in feed assessed as percent reduction in oocyst. The test is classed as functional. Also on record: scale not given: the % may be the effect or the level left. Summed up: (§1)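 Infected chickens given compound orally in feed (ppm), seven-day in vivo efficacy model; activity quantified from oocyst shedding and graded as percent oocyst reduction versus infection.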

Test [2] has as its system Eimeria tenella. Briefly: Antiparasitic activity against Eimeria tenella in chicken at 25 ppm in feed assessed as percent reduction in oocyst. Also on record: scale not given: the % may be the effect or the level left. The test is classed as functional. Summed up:
as §1

Test [3] deals with cGMP-dependent protein kinase (Eimeria tenella, UniProt Q8MMZ8). Briefly: Inhibitory activity against PKG.
Test [4] relates to Salmonella typhimurium. Briefly: […] against Salmonella Typhimurium TA100 at 3000 ug/plate by Ames microbial mutagenesis assay. The conditions noted are these: Salmonella enterica subsp. enterica serovar Typhimurium. The test is classed as functional, organism-based. Summed up:
(§2)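 Plate-incorporation reverse mutation test: about 10^8 bacterial cells in molten top agar are mixed with test article in DMSO and cofactor plus S9 fraction (50 µL/plate) from induced male Sprague–Dawley rats. Plated in triplicate and incubated 37 °C for 48 h. Revertant colonies are counted automatically, as mean ± standard deviation (n = 3). A twofold or greater increase over solvent control counts as positive.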

For test [5], the system named is Eimeria acervulina. Briefly: Antiparasitic activity against Eimeria acervulina in chicken at 6.25 ppm in feed assessed as percent reduction in oocyst. The format is functional. Also on record: scale not given: the % may be the effect or the level left. In short, it runs like this:
(§3)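 Seven-day in vivo anticoccidial model in chickens infected with E. tenella and E. acervulina. Compound is given orally in feed (ppm). Oocyst shedding from infected birds is quantified, and activity is graded by percent oocyst reduction.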

The test system of test [6] is Eimeria tenella. Briefly: Antiparasitic activity against Eimeria tenella in chicken at 6.25 ppm in feed assessed as percent reduction in oocyst. The test is classed as functional. Also on record: scale not given: the % may be the effect or the level left. In short, it runs like this:
as §3

Test [7] concerns Salmonella typhimurium. Briefly: […] against Salmonella Typhimurium TA100 at 6000 ug/plate by Ames microbial mutagenesis assay. The test is classed as functional, organism-based. Particulars: Salmonella enterica subsp. enterica serovar Typhimurium. Summed up:
as §2

The test system of test [8] is Eimeria tenella. Briefly: Antiparasitic activity against Eimeria tenella in chicken at 12.5 ppm in feed assessed as percent reduction in oocyst. The format is functional. Also on record: scale not given: the % may be the effect or the level left. In short, it runs like this: as §1
Test [9] concerns Eimeria acervulina. Briefly: Antiparasitic activity against Eimeria acervulina in chicken at 12.5 ppm in feed assessed as percent reduction in oocyst. The test is classed as functional. Also on record: scale not given: the % may be the effect or the level left. In short, it runs like this:
as §1

The test system of test [10] is Salmonella typhimurium. Briefly: […] against Salmonella Typhimurium TA98 at 6000 ug/plate by Ames microbial mutagenesis assay. The format is functional, organism-based. The conditions noted are these: Salmonella enterica subsp. enterica serovar Typhimurium. Summed up:
as §2

Test [11] deals with Salmonella typhimurium. Briefly: […] against Salmonella Typhimurium TA98 at 3000 ug/plate by Ames microbial mutagenesis assay. The test is classed as functional, organism-based. Particulars: Salmonella enterica subsp. enterica serovar Typhimurium. Summed up: as §2

In general, IC50 refers to the point on the concentration scale where inhibition reaches its midpoint.

Sequence of cGMP-dependent protein kinase (Q8MMZ8 whole entry): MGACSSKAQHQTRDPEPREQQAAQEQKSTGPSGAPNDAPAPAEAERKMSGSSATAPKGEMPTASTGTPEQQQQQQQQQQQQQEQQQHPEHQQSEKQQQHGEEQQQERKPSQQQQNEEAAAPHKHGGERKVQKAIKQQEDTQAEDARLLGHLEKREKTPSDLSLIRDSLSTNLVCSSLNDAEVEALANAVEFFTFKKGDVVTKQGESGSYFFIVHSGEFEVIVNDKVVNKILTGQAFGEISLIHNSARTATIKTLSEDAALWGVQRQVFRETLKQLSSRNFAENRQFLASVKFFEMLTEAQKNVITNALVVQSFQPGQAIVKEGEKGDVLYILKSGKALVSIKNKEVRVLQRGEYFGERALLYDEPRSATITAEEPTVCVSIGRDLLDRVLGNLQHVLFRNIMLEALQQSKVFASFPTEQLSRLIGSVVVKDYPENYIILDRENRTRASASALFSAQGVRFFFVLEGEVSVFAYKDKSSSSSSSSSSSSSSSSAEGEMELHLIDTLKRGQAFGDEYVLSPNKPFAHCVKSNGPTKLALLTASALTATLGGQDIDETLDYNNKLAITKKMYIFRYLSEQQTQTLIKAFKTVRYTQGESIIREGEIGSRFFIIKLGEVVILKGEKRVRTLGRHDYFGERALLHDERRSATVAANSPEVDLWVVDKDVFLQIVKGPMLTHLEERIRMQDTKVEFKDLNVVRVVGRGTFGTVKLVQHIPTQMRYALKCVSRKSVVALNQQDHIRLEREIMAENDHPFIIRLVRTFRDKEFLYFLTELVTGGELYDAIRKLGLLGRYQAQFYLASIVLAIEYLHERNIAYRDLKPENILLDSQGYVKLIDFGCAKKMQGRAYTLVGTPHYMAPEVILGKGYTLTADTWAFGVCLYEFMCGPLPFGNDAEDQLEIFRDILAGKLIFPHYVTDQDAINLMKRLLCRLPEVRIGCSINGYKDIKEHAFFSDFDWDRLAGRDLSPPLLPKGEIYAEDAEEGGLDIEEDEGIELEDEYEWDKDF

Consider `CN(C)Cc1ccn2c(-c3ccnc(NCc4ccccc4)n3)c(-c3ccc(F)cc3)nc2c1`, for which the Activity entry in [1] and in test [2] was “>=80%” each time. The compound further gave an IC50 in test [3] of 81 pM.

With `NCc1ccn2c(-c3ccnc(N)n3)c(-c3ccc(F)cc3)nc2c1`, the Activity in [1] and in [2] was less than 50% each time. Besides, in test [3], the IC50 is 180 pM.

In the case of `CN(C)Cc1ccn2c(-c3ccncn3)c(-c3ccc(F)cc3)nc2c1`, the Activity in test [1] and in test [2] was less than 50% in each case. The IC50 in test [3] worked out at 1900 pM.

In the case of `CN(C)Cc1ccn2c(-c3ccnc(N)n3)c(-c3ccc(F)cc3)nc2c1`, the result in test [4], in test [7], in test [10] and in [11] was Active. In addition, the Activity in [5] is 50%; in test [6], 50%; in test [8] it was “>=80%”; in test [9], “>=80%”. Moreover, in test [3], the 50% inhibitory concentration (IC50) came to 110 pM.

`CNCc1ccn2c(-c3ccnc(N)n3)c(-c3ccc(F)cc3)nc2c1`: the Activity in test [1] and in [2] was less than 50% in each case. The compound also showed an IC50 in test [3] of 150 pM.

For `Nc1nccc(-c2c(-c3ccc(F)cc3)nc3cc(Cl)ccn23)n1`, the Activity in test [1] and in test [2] was less than 50% each time. Also, the IC50 in [3] came to 2700 pM.

With `N#Cc1ccn2c(-c3ccnc(N)n3)c(-c3ccc(F)cc3)nc2c1`, the Activity in test [1] and in test [2] was less than 50% in each case. Further, the IC50 in test [3] was 11300 pM.

As for `Nc1nccc(-c2c(-c3ccc(F)cc3)nc3cc(C4CCNCC4)ccn23)n1`, the Activity in [1] and in [2] was less than 50% in each case. Also, in [3], the IC50 was determined as 50 pM.

On to `CN1CCC(c2ccn3c(-c4ccnc(N)n4)c(-c4ccc(F)cc4)nc3c2)CC1`, for which the outcome in test [4], in [7], in test [10] and in test [11] was Active. Also, the values for the Activity entry in test [5], in [6] and in test [9] were “>=80%”, “>=80%” and 50%, respectively. 40 pM corresponded to half-maximal inhibition in test [3] (IC50).

Turning to `CN(C)Cc1ccn2c(-c3ccnc(N(C)C)n3)c(-c3ccc(F)cc3)nc2c1`, the Activity in [1] and in test [2] was less than 50% each time. For the same compound, the IC50 in test [3] came out at 2500 pM.

Consider `CNc1nccc(-c2c(-c3ccc(F)cc3)nc3cc(CN(C)C)ccn23)n1`, for which the Activity entry in test [1] and in [2] was “>=80%” in each case. This compound returned an IC50 in test [3] of 170 pM.

Consider `Nc1nccc(-c2c(-c3ccc(F)cc3)nc3cc(CO)ccn23)n1`, for which the Activity in test [1] and in test [2] was less than 50% each time. This compound also came in with a concentration for half-maximal inhibition (IC50) in [3] of 2700 pM.

Regarding `COc1nccc(-c2c(-c3ccc(F)cc3)nc3cc(CN(C)C)ccn23)n1`, the Activity in test [1] and in test [2] was less than 50% in each case. For the same compound, the IC50 in test [3] stood at 2600 pM.

As for `CN(C)Cc1ccn2c(-c3ccnc(NCC(C)(C)C)n3)c(-c3ccc(F)cc3)nc2c1`, the half-maximal inhibitory concentration (IC50) in [3] was 150 pM. In addition, the Activity entry in [8] and in test [9] was “>=80%” throughout.

Consider `CCCNc1nccc(-c2c(-c3ccc(F)cc3)nc3cc(CN(C)C)ccn23)n1`, for which the half-inhibitory concentration (IC50) in test [3] came out at 130 pM. In addition, the Activity entry in test [8] and in test [9] was “>=80%” each time.
